≈ marks a conversion by molar mass, not a printed value.
Legend:
[1] = system: Respiratory syncytial virus; test: Antiviral activity against Respiratory syncytial virus B1 infected in human Hep2 cells assessed as inhibition of virus-induced cytopathicity after 5 days by MTT assay; assay type: functional, organism-based; conditions: B1, HEp-2, 120 h
How it was run: (§1)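 HEp2 cells (1.0 × 10⁴/well) infected at low moi (e.g. RSV A2 at moi 0.01) and added to serially diluted compound; 5 days at 37 °C, 5% CO₂. CPE read by MTT (1 mg/ml, 2 h, 37 °C), isopropanol, absorbance 540 nm; EC₅₀ by non-linear regression. SD given where n > 2.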

[2] = system: Respiratory syncytial virus; test: Antiviral activity against wild-type Respiratory syncytial virus A Long infected in human Hep2 cells assessed as inhibition of virus-induced cytopathicity after 5 days by MTT assay; assay type: functional, organism-based; conditions: HEp-2, 120 h; how it was run: as §1
[3] = system: Respiratory syncytial virus; test: Antiviral activity against Respiratory syncytial virus A2 infected in human Hep2 cells assessed as inhibition of virus-induced cytopathicity after 5 days by MTT assay; assay type: functional, organism-based; conditions: A2, HEp-2, 120 h; how it was run: as §1
[4] = Cytotoxicity against human Hep2 cells after 5 days by MTT assay; assay type: cell-based, HEp-2
How it was run: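 Uninfected HEp2 cells (1.0 × 10⁴/well) with serially diluted compound, 5 days at 37 °C in 5% CO₂; viability by MTT (1 mg/ml, 2 h), isopropanol, absorbance 540 nm; CC₅₀ by non-linear regression.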

[5] = system: Respiratory syncytial virus; test: Antiviral activity against Respiratory syncytial virus A2 infected in human Hep2 cells assessed as inhibition of virus-induced cytopathicity after 5 days by MTT assay relative to alpha-1-acid glycoprotein; assay type: functional, HEp-2
How it was run: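 RSV A2 CPE assay in HEp2 cells (moi 0.01, 5 days, 37 °C, MTT read-out at 540 nm) run with alpha-1-acid glycoprotein at 1.5 mg/mL; result expressed as fold shift in EC₅₀ versus the assay without AAG.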

[6] = Kinetic solubility of the compound at pH 2 by nephelometry; assay type: physicochemical; conditions: buffer, read-out: Kinetic_solubility
How it was run: (§2)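 Kinetic solubility by nephelometry, at pH 2 and pH 6.5; reported as a range in μg/mL.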

[7] = Kinetic solubility of the compound at pH 6.5 by nephelometry; assay type: physicochemical; conditions: buffer, read-out: Kinetic_solubility; how it was run: as §2
[8] = Lipophilicity, log D of the compound in octanol saturated mobile phase at pH 7.4 by chromatographic method; assay type: physicochemical
How it was run: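 Effective logD determined chromatographically on a SUPELCOSIL LC-ABZ column with octanol-saturated mobile phase, pH 7.4.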

[9] = system: Respiratory syncytial virus; test: Selectivity ratio of EC50 for Respiratory syncytial virus A Long harboring F protein D489 mutant infected in human Hep2 cells to EC50 for wild-type Respiratory syncytial virus A Long infected in human Hep2 cells; assay type: functional, HEp-2
How it was run: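 CPE assay: HEp2 cells (1.0 × 10⁴/well) infected at low moi with RSV A Long, either F-protein D489Y mutant or wild type, and added to serially diluted compound. Incubated 5 days at 37 °C, 5% CO₂. MTT (1 mg/ml) added for 2 h, then isopropanol, and absorbance read at 540 nm. EC50 by non-linear regression. Ratio is mutant EC50 over wild-type EC50.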

[10] = Plasma protein binding in rat; assay type: ADME, cell-free; conditions: read-out: PPB (converted)
[11] = Elimination half life in Sprague-Dawley rat at 1.4 mg/kg, iv; assay type: ADME, organism-based; parameters: dose 1.4 mg/kg, route intravenous; conditions: in vivo, read-out: beta t1/2 (converted)
[12] = Total clearance in Sprague-Dawley rat at 1.4 mg/kg, iv; assay type: ADME, organism-based; parameters: dose 1.4 mg/kg, route intravenous; conditions: in vivo
[13] = Apparent volume of distribution in Sprague-Dawley rat at 1.4 mg/kg, iv; assay type: ADME, organism-based; parameters: dose 1.4 mg/kg, route intravenous; conditions: in vivo, read-out: Vz
[14] = Cmax in Sprague-Dawley rat at 22 mg/kg, po as suspension with hydroxypropylmethylcellulose; assay type: ADME, organism-based; parameters: dose 22 mg/kg, route oral; conditions: in vivo
[15] = Elimination half life in Sprague-Dawley rat at 22 mg/kg, po as suspension with hydroxypropylmethylcellulose; assay type: ADME, organism-based; parameters: dose 22 mg/kg, route oral; conditions: in vivo, read-out: beta t1/2 (converted)
[16] = Oral bioavailability in Sprague-Dawley rat at 22 mg/kg as suspension with hydroxypropylmethylcellulose; assay type: ADME, organism-based; conditions: in vivo
[17] = system: Respiratory syncytial virus; test: Selectivity ratio of EC50 for Respiratory syncytial virus A Long harboring F protein D489Y mutant infected in human Hep2 cells to EC50 for wild-type Respiratory syncytial virus A Long infected in human Hep2 cells
[18] = Oral bioavailability in Sprague-Dawley rat at 19 mg/kg as suspension with carboxymethylcellulose; assay type: ADME, organism-based; conditions: in vivo, 20 mg/kg, in the assay text read “20 mg/kg” for “19 mg/kg”
How it was run: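 Male Sprague-Dawley rats, n = 2, given a single oral dose. Plasma pharmacokinetics were analysed for Cmax (µM), terminal half-life (hr) and oral bioavailability F (%). The oral bioavailability estimate draws on a separate intravenous arm, also with n = 2 rats.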

[19] = Cmax in Sprague-Dawley rat at 20 mg/kg, po as suspension with carboxymethylcellulose; conditions: in vivo
[20] = Total clearance in Sprague-Dawley rat at 2.0 mg/kg, iv as solution in 5% glucose and 10% DMSO; conditions: in vivo
[21] = Elimination half life in Sprague-Dawley rat at 2.0 mg/kg, iv as solution in 5% glucose and 10% DMSO; conditions: in vivo, read-out: beta t1/2 (converted)
[22] = Elimination half life in Sprague-Dawley rat at 20 mg/kg, po as suspension with carboxymethylcellulose; conditions: in vivo, read-out: beta t1/2 (converted)
[23] = Apparent volume of distribution in Sprague-Dawley rat at 2.0 mg/kg, iv as solution in 5% glucose and 10% DMSO; conditions: in vivo, read-out: Vz

Row | SMILES | EC50 [1] [µM] | EC50 [2] [µM] | EC50 [3] [µM] | CC50 at 120 h [4] [µM] | fold change (FC) [5] | solubility kinetic [6] [µg/mL] | solubility kinetic [7] [µg/mL] | chromatographic logD [8] | other results
1 | O=C(c1ccc(F)cc1)N1CCN2C(=O)c3ccccc3C12c1ccc(Cl)cc1 (racemic) | 0.75 | 0.26 | 0.28 | > 20 | 39 | 6.3 (≈ 15.5 µM) | 6.3 (≈ 15.5 µM) | 4 | Ratio EC50 [9]: >76; fraction unbound [10]: 0.02; half-life [11]: 16 h; clearance [12]: 2.1 mL/min/kg; Vd [13]: 2.7 L/kg; Cmax [14]: 2 µM; half-life [15]: 17 h; bioavailability [16]: 15%; Ratio EC50 [17]: >76
2 | O=C(c1ccc(F)cc1)N1CCN2C(=O)c3cc[n+]([O-])cc3C12c1ccc(Cl)cc1 (racemic) | 0.91 | 0.12 | 0.25 | > 47 | <10 | 50 (≈ 118 µM) | 25 (≈ 59 µM) | 2.3 | bioavailability [18]: 89%; Cmax [19]: 23 µM; clearance [20]: 2.4 mL/min/kg; half-life [21]: 6.5 h; half-life [22]: 5.6 h; Vd [23]: 1.3 L/kg

— ChEMBL document CHEMBL3392957, “The discovery of 1,2,3,9b-tetrahydro-5H-imidazo[2,1-a]isoindol-5-ones as a new class of respiratory syncytial virus (RSV) fusion inhibitors. Part 1” (Bioorg Med Chem Lett, 2015)
